From ChEMBL document CHEMBL5532647, “Design, synthesis, ADME and biological evaluation of benzylpiperidine and benzylpiperazine derivatives as novel reversible monoacylglycerol lipase (MAGL) inhibitors” (Eur J Med Chem, 2024)
The source made the active and inactive calls. The rule behind the calls is not given here.

Tests used:
[1] = biological target: T1, Lysophosphatidylserine lipase ABHD12 (Homo sapiens) (UniProt Q8N2K0); experiment: Inhibition of human ABHD12 transfected in HEK293 cells at 10 uM preincubated with compound for 30 mins followed by 2-OG addition and measured after 5 mins by liquid scintillation spectroscopy; assay type: cell-based; conditions: time 35.0 min
T1 sequence (whole entry): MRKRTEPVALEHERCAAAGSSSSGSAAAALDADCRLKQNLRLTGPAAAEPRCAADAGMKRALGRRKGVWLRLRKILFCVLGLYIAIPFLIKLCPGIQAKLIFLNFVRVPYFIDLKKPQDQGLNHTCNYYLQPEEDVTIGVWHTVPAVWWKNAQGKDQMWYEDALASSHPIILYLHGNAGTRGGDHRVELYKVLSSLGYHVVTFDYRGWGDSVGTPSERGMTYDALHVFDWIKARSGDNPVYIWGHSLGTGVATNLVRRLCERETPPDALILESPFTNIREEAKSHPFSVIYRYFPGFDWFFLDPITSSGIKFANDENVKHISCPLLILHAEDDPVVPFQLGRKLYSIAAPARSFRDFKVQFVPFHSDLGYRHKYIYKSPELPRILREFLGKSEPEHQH
Summary of the method: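 Homogenates (40 μg) of HEK293 cells stably transfected with hABHD6 or hABHD12. Compound 10 μM preincubated 30 min at 37 °C, 500 rpm, in Tris/EDTA buffer with 0.1% fatty acid-free BSA, pH 7.6. Controls: WWL70 10 μM or THL 20 μM; DMSO vehicle. 2-OG 10 μM added for 5 min at 37 °C. Stopped with ice-cold CHCl3:MeOH; aqueous phase counted. No-enzyme blanks used; non-transfected HEK293 hydrolysis subtracted.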

[2] = biological target: Cannabinoid receptor 2 (Homo sapiens) (UniProt P34972); experiment: Displacement of [3H]CP55940 from human CB2 receptor at 10 uM incubated for 90 mins
Sequence of Cannabinoid receptor 2 (Homo sapiens) (P34972 whole entry): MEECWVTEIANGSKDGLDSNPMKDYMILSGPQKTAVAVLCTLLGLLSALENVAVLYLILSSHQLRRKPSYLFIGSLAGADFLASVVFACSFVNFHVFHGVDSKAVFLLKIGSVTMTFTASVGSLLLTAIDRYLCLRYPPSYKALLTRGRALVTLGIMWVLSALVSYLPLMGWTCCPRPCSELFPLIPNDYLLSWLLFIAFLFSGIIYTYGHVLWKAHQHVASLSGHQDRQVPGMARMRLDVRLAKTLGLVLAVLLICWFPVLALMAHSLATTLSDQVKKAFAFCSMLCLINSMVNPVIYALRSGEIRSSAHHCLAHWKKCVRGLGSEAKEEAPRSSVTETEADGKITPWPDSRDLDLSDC
Summary of the method: (§1)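 Membranes expressing hCB1 or hCB2 in 50 mM Tris-HCl buffer, pH 7.4, with 2.5 mM EDTA, 5 mM MgCl2 and 0.5% fatty acid-free BSA. Incubated with compound (10 μM screening) or vehicle plus 0.5 nM [3H]CP55,940 for 90 min at 30 °C. Non-specific binding defined with 10 μM […]. GF/B filtration, ice-cold buffer washes, radioactivity counted. Two independent experiments in triplicate.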

[3] = biological target: T2, Monoacylglycerol lipase ABHD6 (Mus musculus) (UniProt Q8R2Y0); experiment: Inhibition of mouse brain ABHD6 at 10 uM incubated with compound for 25 mins by TAMRA-FP probe based SDS-PAGE analysis; assay type: tissue-based
T2 sequence (whole entry): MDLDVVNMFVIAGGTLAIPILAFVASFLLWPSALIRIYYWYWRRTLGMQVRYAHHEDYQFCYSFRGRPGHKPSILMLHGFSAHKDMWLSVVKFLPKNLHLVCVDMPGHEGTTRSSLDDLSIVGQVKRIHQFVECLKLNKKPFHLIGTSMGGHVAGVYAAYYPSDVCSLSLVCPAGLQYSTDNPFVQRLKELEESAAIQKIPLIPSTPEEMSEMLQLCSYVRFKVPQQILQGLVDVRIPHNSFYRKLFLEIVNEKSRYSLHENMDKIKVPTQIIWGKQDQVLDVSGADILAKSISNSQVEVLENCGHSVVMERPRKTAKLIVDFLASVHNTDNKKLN
Summary of the method: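 Mouse brain membranes (2 mg/mL final, in PBS) preincubated 25 min at 25 °C with test compound (10 μM final) or DMSO vehicle. Controls: JZL-184, URB597 4 μM, WWL70 10 μM, THL, MAFP 5 μM. TAMRA-FP 125 nM final added for 5 min at 25 °C. Reaction stopped with Laemmli buffer, 3 min at 25 °C then 10 min at 90 °C. Separation by 10% SDS-PAGE, fluorescence scanning, three independent experiments.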

[4] = biological target: Cannabinoid receptor 1 (Homo sapiens) (UniProt P21554); experiment: Displacement of [3H]CP55940 from human CB1 receptor at 10 uM incubated for 90 mins; summary of the method: as §1
Sequence of Cannabinoid receptor 1 (Homo sapiens) (P21554 whole entry): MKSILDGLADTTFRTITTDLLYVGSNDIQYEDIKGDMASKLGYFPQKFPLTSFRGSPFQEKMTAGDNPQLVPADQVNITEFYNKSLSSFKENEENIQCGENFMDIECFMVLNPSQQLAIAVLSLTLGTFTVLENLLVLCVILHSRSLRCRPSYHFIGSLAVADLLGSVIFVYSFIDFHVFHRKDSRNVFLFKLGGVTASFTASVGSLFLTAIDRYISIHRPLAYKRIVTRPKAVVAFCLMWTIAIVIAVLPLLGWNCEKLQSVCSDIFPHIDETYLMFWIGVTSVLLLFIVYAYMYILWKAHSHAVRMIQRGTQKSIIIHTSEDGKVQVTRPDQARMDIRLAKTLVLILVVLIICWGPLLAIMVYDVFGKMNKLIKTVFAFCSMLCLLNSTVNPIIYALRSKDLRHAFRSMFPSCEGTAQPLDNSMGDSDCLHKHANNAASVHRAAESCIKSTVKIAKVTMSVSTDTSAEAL

[5] = biological target: T3, Monoglyceride lipase (Homo sapiens) (UniProt Q99685); experiment: Reversible inhibition of human recombinant MAGL using 4-nitrophenylacetate as substrate incubated for 15 mins in presence of DTT by microplate reader analysis
T3 sequence (whole entry): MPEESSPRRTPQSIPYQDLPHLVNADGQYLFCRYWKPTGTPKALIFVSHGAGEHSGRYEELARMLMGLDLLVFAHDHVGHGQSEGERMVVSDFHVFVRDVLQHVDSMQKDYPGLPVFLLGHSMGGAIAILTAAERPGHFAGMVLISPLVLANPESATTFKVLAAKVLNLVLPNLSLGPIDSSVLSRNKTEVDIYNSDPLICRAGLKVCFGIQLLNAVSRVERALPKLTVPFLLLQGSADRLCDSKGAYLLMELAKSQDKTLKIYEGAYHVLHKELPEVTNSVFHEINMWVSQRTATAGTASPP
Summary of the method: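 Human recombinant MAGL (11 ng/well) in 10 mM Tris, pH 7.2, with 1 mM EDTA and 0.1 mg/mL BSA, at room temperature. Compound plus 4-NPA incubated 15 min with 10 μM DTT before enzyme addition. Compound final 320–0.02 nM. Absorbance at 405 nm after 30 min, blank-subtracted. IC50 from sigmoidal dose–response fit.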

[6] = biological target: T3, Monoglyceride lipase (Homo sapiens); experiment: Reversible inhibition of human recombinant MAGL using 4-nitrophenylacetate as substrate at 320 nM incubated for 15 mins by microplate reader analysis
Summary of the method: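 Human recombinant MAGL (880 ng in Tris buffer, pH 7.2) incubated 60 min at room temperature with compound at 320 nM in the mixture, then diluted 40-fold in buffer. After 15 min, reaction started with 4-NPA 500 μM (stock added). Activity read at 405 nm after 30 min. Undiluted comparison run at 320 nM and 8 nM.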

Monoglyceride lipase = biological target: T4, Monoglyceride lipase (Homo sapiens, UniProt Q99685); experiment: Inhibition of human recombinant MAGL using 4-nitrophenylacetate as substrate incubated for 30 mins by microplate reader analysis
T4 sequence (Q99685 whole entry): T3 sequence (whole entry)

Row | SMILES | inhibition [1] | Activity [2] | inhibition [3] | Activity [4] | inhibition [5] | inhibition [6] | IC50 (Monoglyceride lipase)
1 | O=C(c1cccc(O)c1)N1CCC(Cc2ccc(F)c(Sc3cc(C(F)(F)F)ccn3)c2)CC1 | inactive | inactive | inactive | inactive | inactive | Active | 2.7 nM
2 | O=C(c1cccc(O)c1)N1CCC(Cc2cccc(Sc3cc(C(F)(F)F)ccn3)c2)CC1 | inactive | inactive | inactive | inactive | inactive | Active | 2.5 nM
3 | O=C(c1cc(O)ccc1F)N1CCN(Cc2cccc(Sc3cc(C(F)(F)F)ccn3)c2)CC1 | inactive | inactive | inactive | inactive | inactive | Active | 5.2 nM
4 | O=C(c1cc(O)ccc1F)N1CCC(Cc2cccc(Sc3cc(C(F)(F)F)ccn3)c2)CC1 | inactive | inactive | inactive | inactive | inactive | Active | 1.3 nM
